Screening data deposited in PubChem BioAssay by several laboratories.
PolyA inh = blocks polyadenylation in yeast reporter cells. 0.02% of 300,000 active. S. cerevisiae SKY197-pL101 polyadenylation reporter, beta-gal luminescence; efflux-impaired pdr1/pdr3 knockout yeast; score 100 = 6 SD above DMSO. AID 1875. activity score, % at 12 µM;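 active means lowest replicate activity score at least 50, where 100 means six control SD above control mean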;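 further: yeast exposed to compound for 9 h at 30 °C; higher score means more reporter readthrough which indicates perturbed polyadenylation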
procasp7 counter = counter-screen: procaspase-7 (human) activation; P55210; recombinant procaspase-7, Ac-DEVD-pNA absorbance 405 nm; D23A/D198A/D206A triple mutant, cannot self-cleave; scale: DMSO 0, 5 µM enzyme 100; activation, % at 8.5 µM; 0.093% of 330,000 active;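 active means percent activation above the screen-wide mean plus 3 SD, cut at about 25% in these data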
Target sequence (P55210 whole entry D23A/D198A/D206A): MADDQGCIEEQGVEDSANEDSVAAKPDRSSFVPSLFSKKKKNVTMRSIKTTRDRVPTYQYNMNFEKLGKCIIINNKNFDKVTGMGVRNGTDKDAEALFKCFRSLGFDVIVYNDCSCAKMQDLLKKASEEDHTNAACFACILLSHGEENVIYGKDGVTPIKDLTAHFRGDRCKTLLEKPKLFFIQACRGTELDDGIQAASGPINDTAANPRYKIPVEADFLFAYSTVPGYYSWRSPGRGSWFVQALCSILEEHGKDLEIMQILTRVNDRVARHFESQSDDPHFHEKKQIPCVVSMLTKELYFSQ
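signal = Epi-absorbance of released pNA at 405 nm, two timepoints | assay system = Uncleavable procaspase-7 mutant enzyme | reagent = Ac-DEVD-pNA substrate, 400 µM as added | times = 1 h enzyme–compound preincubation and 2 h substrate reaction, both 25 °C | benchmarks = low DMSO alone, high DMSO plus 5 µM PC-7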
AHR activator = human AHR activation | activation, % at 5 µM | P35869 | AHR-responsive luciferase reporter cells, luminescence | 2.5% of 320,000 active; in the data active means activation above about 47%;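 further: 0% = vehicle wells and 100% = reference agonist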
proCasp3 act = activators of human procaspase-3; P42574; recombinant procaspase-3 D3A, Ac-DEVD-pNA absorbance 405 nm; 0.11% of 330,000 active; activation, % at 8.5 µM;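 active means activation above the mean of all tested compounds plus 3 SD, cut at about 21% in these data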;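 further: 0% = DMSO alone and 100% = DMSO wells spiked with extra 5 µM PC-3 D3A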
Target sequence (P42574 whole entry D9A/D28A/D175A): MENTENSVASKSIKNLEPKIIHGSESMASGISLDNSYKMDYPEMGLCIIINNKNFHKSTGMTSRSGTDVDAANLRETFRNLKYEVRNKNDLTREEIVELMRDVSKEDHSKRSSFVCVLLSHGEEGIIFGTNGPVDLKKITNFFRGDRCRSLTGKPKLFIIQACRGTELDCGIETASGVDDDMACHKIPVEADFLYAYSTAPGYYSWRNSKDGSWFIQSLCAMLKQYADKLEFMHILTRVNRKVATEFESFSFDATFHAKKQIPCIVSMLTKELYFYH
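Test system: Procaspase-3 D3A mutant, all three cleavage aspartates alanine | Dosing: Single dose, 8.5 µM nominal compound, 0.8% DMSO | Schedule: 1 h preincubation, 2 h reaction | Technique: 405 nm absorbance of p-nitroaniline, reads at 0 and 120 min | Repeats: One well per compound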
The depositor's hits bear a star; · = no result given. Hits are enriched below; roughly 2.6% of the tested compounds scored in any of these assays.

SMILES | PolyA inh | procasp7 counter | AHR activator | proCasp3 act
Cc1ccc2[nH]c(O)c(N=Nc3ccccc3C)c2c1 | 7 | -5 | 15 | 7
C=CCOc1ccc(/C=C/C(=O)OCc2csc(CC(=O)Nc3ccccc3C)n2)cc1 | · | -5 | -1 | 5
O=C1CCC(O)CCN1CCSc1ccccc1 (stereo not given) | -6 | -2 | 4 | -9
CC(NCC(O)COCCC12CC3CC(CC(C3)C1)C2)c1ccccc1 (stereo not given) | -16 | 8 | -1 | 2
COc1ccc(NC(=O)c2oc3ccccc3c2NC(=O)c2ccco2)cc1 | -1 | 4 | 69* | -2
COc1ccc(C2=Nn3c(nnc3-c3ccccn3)SC2)cc1 | 3 | -7 | -2 | 5
N#CCc1nn2c(-c3ccccc3)ccnc2c1C#N | -3 | -1 | 39 | -1
COc1ccc(NC(=O)c2oc3ccccc3c2NC(=O)C2CC2)cc1 | -16 | 4 | 72* | 3
CCCCNC(=O)CSc1nc2ccc(N3CCOCC3)cc2c(=O)n1CCc1ccccc1 | -6 | -9 | 58* | 2
Cc1c(-c2nc(-c3ccncc3)no2)cccc1[N+](=O)[O-] | -19 | 3 | 65* | -2
CCOC(=O)c1sc(NC(=O)C2CC(=O)N(c3ccc(OCC)cc3)C2)nc1C (stereo not given) | 16 | 3 | 0 | 2
C(=N\Nc1nc2ccccc2[nH]1)/c1cccc2nccnc12 | -1 | -1 | 27 | -2
O=C(Nc1ccc2nc3ccccc3nc2c1)c1ccc(Br)cc1 | -2 | -3 | -1 | 7
COc1cc(Cl)ccc1OCc1cc(C(=O)NC(C)Cc2cccnc2)no1 (stereo not given) | 1 | 11 | 42 | 8
CCN1CCN(C(=O)c2cc3c(-c4ccc(Cl)cc4)nn(C)c3s2)CC1 | 3 | -3 | 64* | 4
N#Cc1c(NC(=O)c2ccc(Cn3cc(Br)cn3)o2)sc2c1CCCCC2 | -3 | 0 | 48* | -2
Cn1c(SCC(=O)NCc2ccc(F)cc2)ncc(C(=O)Nc2ccccc2)c1=O | -14 | 5 | 12 | 5
COc1ccc2[nH]c3c(N4CCc5ccccc5C4)ncnc3c2c1 | -2 | 14 | 58* | 2
CC(=O)Nc1ccc(-c2sc(Nc3cccc4ccccc34)n[n+]2-c2ccccc2)cc1 | -6 | -22 | 81* | -13
CC(=O)Nc1ccc(NC(=O)CSc2ncc(C(=O)Nc3ccc(Cl)cc3)c(=O)n2C)cc1 | 9 | -5 | 68* | -8
COCCCNC(=O)c1cc2c(-c3cccc(OC)c3)nn(C)c2s1 | -3 | 4 | 44 | -9
CC1CCCCC1NC(=O)COC(=O)c1ccc2c(=O)n3c(nc2c1)CCC3 (stereo not given) | · | 13 | 1 | 9
COc1ccc(-n2c(SCC(=O)Nc3ccc(NC(C)=O)cc3)nc3c([nH]c4ccccc43)c2=O)cc1OC | -11 | 0 | 41 | 7
COc1ccccc1C(=O)NCCC(=O)N1CC=C(c2ccccc2)CC1 | -3 | 7 | 0 | 7
Cc1cc(C)n(-c2nc3ccccc3c(=O)n2OCC(=O)OCc2ccccc2)n1 | -5 | · | · | ·
SMILES | PolyA inh | procasp7 counter | AHR activator | proCasp3 act
O=[N+]([O-])c1ccc(-c2nc(C(Cl)Cl)c3ccccc3n2)cc1 | -6 | -1 | 75* | -6
CCN1C(=NCCc2c[nH]c3ccccc23)N[C@@H](c2ccccc2)[C@H](C(=O)OC)[C@H]1C | 1 | -5 | 19 | -1
O=C(N/N=C/c1ccccn1)c1cc(-c2cccc3ccccc23)n[nH]1 | -21 | -2 | 70* | -1
COc1ccc(NC(=O)c2oc3ccccc3c2NC(=O)C2CC2)c(OC)c1 | 1 | 8 | 55* | 3
COc1cc(Br)cc(/C=N/NC(=O)Cc2ccc(C(F)(F)F)cc2[N+](=O)[O-])c1O | 3 | -1 | 51* | 5
Cn1c(O)c(N=Nc2nc(-c3ccccc3)cs2)c2ccccc21 | -8 | -22 | 54* | 2
CCOn1c(=O)c(-c2ccccc2)[n+]([O-])c2ccccc21 | -16 | -3 | 3 | -4
O=C(Cc1c(F)cccc1Cl)Nc1ccc(S(=O)(=O)Nc2nccs2)cc1 | -5 | 5 | 1 | -2
CN1/C(=C\C(=O)c2cccs2)Sc2ccccc21 | -14 | -44 | 77* | -42
COc1ccc(C)cc1NC(=O)C(=O)NCc1ccncc1 | -7 | 5 | 50* | 6
N#Cc1c(N)c2ccccn2c1C(=O)c1ccc(Br)cc1 | -15 | 2 | 61* | 3
O=C(NNC(=O)c1ccc2[nH]c(=O)c(=O)[nH]c2c1)c1cccc(Br)c1 | -4 | -4 | 5 | 1
O=S(=O)(c1ccc2ccccc2c1)N1CCN(CCO)CC1 | -8 | 5 | 0 | -3
Cc1ccc(C(=O)Nc2oc(-c3ccccc3)cc2C#N)cc1 | -19 | 0 | 56* | -1
O=C(Cc1cccc(NC(=O)C2CCN(C(=O)CCc3ccccc3)CC2)c1)Nc1cccc(C(=O)N2CCCC2)c1 | · | -1 | 0 | -13
COc1cccc(-c2nnc(NC(=O)c3cccs3)s2)c1 | -2 | -4 | 64* | -2
Cc1ccc(C(=O)Nc2cc(Cl)ccc2-n2cncn2)o1 | -2 | 2 | 58* | 1
S=C(N/N=C/c1ccccc1Cl)Nc1ccccc1 | -18 | 10 | 62* | 2
O=C1C(=O)N(Cc2ccccc2)C(=O)N1CCN1C(=O)c2ccccc2C1=O | 3 | 11 | 0 | 7
Cc1nn(-c2ccccc2)c(C)c1/C=N/n1c(-c2ccccc2Br)n[nH]c1=S | -1 | -13 | 51* | -3
CCC(C)Sc1nc2c(cnn2-c2ccc(C)cc2)c(=O)[nH]1 (stereo not given) | -8 | 4 | 3 | 1
COc1ccc(-n2c(SCC#N)nc3c(sc(=S)n3-c3ccccc3)c2=O)c(OC)c1 | -28 | -14 | 0 | -18
Cc1cccc(NC(=O)c2ccccc2Br)n1 | 15 | -8 | 62* | -2
O=C(Nc1cccc(F)c1)C1CCCN(C(=O)c2ccc(Cl)cc2)C1 (stereo not given) | · | 4 | 51* | -6
CSc1ccc(CN2CCCC(N3CCN(c4ccccc4)CC3)C2)cc1 (stereo not given) | -4 | -7 | 2 | 0
SMILES | PolyA inh | procasp7 counter | AHR activator | proCasp3 act
CCc1ccccc1N(C(C)=O)c1nc(CN=C=S)cs1 | -12 | -4 | 12 | -3
CC(=O)c1c(C)[nH]c(C(=O)N2CCc3ccccc3C2)c1C | 12 | 2 | 48* | 8
CCCOc1ccc(-c2c(C(=O)N/N=C(\C)c3cccnc3)nnn2-c2nonc2N)cc1 | -3 | 6 | 56* | -2
COc1ccc(F)cc1C(=O)C1CCCN(Cc2cccn2-c2cccnc2)C1 (stereo not given) | -8 | 4 | 52* | 0
O=c1c2sc(-c3ccccc3)cc2nc2n1CCC2 | 113* | 1 | -22 | -4
Cc1sc2ncnc(N/N=C/c3ccc(O)cc3)c2c1C | 4 | -10 | 28 | -20
CCCCNc1c(-c2cccc(-c3cc(C(C)=O)cs3)c2)nc2cc(C)ccn12 | 2 | -1 | 55* | 5
O=C(NCc1cccnc1)c1cnn2ccccc12 | 7 | 3 | 14 | 0
CCOc1ccc(S(=O)(=O)/N=C(/Nc2ccc(C(C)=O)cc2)c2ccccc2)cc1 | · | -2 | 65* | -1
Oc1[nH]c2ccccc2c1/C=N/N1CCCCC1 | 7 | -15 | 35 | 1
